Compounds with a hit are over-represented: about 3.1% of the library has one in this group of screens.
SENP8 block-1 – SENP8 protease inhibitors, primary screen, biochemical, luminescence. purified SENP8, Z-RLRGG-aminoluciferin cleavage. inhibition, % at 10 µM. 1.2% of 330,000 active; in the data active = inhibition above about 50%
Target sequence (Q96LD8 whole entry, looked up): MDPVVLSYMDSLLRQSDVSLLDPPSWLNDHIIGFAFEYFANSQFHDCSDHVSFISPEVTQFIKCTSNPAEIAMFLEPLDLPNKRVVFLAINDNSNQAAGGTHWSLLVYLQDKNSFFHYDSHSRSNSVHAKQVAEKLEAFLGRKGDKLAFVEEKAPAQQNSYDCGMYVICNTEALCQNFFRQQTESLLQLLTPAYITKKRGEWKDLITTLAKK
Apaf1 inhib – inhibitors of human Apaf-1 apoptosome, primary screen, biochemical, DEVD-Rh110 fluorescence, uHTS; AID 489030, 2010; Apoptotic protease-activating factor 1 (Homo sapiens), O14727; inhibition, % at 20 µM; reconstituted apoptosome caspase-3 activity; 0.71% of 330,000 active; active = inhibition of at least 40% at 20 µM
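Material: cell-free apoptosome with Apaf-1, procaspase-3 and caspase-9; Buffer or medium: Hepes pH 7.5 with detergent and BSA; Reagent: cytochrome c trigger plus (Z-DEVD)2-Rh110 caspase-3 substrate; Times: compound with Apaf-1, dATP, procaspase-3 30 min, then 50 min reaction, room temperature; Technique: Rh110 fluorescence intensity.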
SENP6 inh – SENP6 protease inhibitors, primary screen, biochemical, luminescence, uHTS | Sentrin-specific protease 6 (Homo sapiens), Q9GZR1 | Recombinant SENP6 catalytic domain, aminoluciferin luminescence | inhibition, % at 10 µM | 1.8% of 330,000 active | AID 2599, 2010;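 active = inhibition above about 50% at the single tested dose, limit read from the data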
SENP7 block – SENP7 protease inhibitors, primary screen, biochemical, luminescence, uHTS. recombinant SENP7, Z-RLRGG-aminoluciferin luminescence, 40 min. Sentrin-specific protease 7 (Homo sapiens), Q9BQF6. inhibition, % at 5 µM. 1.5% of 330,000 active;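 active = inhibition above about 50% at the single test dose, limit read from the data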
UBC13 polyUb – UBC13 polyubiquitin chain formation inhibitors, primary screen, biochemical, TR-FRET, uHTS. inhibition, % at 20 µM. 0.47% of 330,000 active. Ubiquitin-conjugating enzyme E2 N (Homo sapiens), P61088; in the data active = inhibition above about 45%, passing the limit was not always enough
SENP8 block-2 – human SENP8 protease inhibitors, primary screen, biochemical, fluorescence, Nedd8 protein substrate, uHTS; AID 602440, 2012; 0.64% of 360,000 active; Sentrin-specific protease 8 (Homo sapiens), Q96LD8; inhibition, % at 20 µM; recombinant SENP8; in the data active = inhibition mostly above about 40%, no sharp cut-off; inactive = mostly below about 27%
SENP8 confirm – SENP8 protease inhibitors, retest, confirmation, biochemical, luminescence, single concentration | shares compounds with SENP7 block | Recombinant SENP8, Z-RLRGG-aminoluciferin luminescence, 60 min | inhibition, % at 12.5 µM | 40% of 6,200 active | AID 488912, 2010;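 active = mean inhibition across replicates above about 50%, limit read from the data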
SENP6 conf – SENP6 protease inhibitors, confirmation, biochemical, luminescence, single concentration. inhibition, % at 12.5 µM. recombinant SENP6, Z-RLRGG-aminoluciferin luminescence. 58% of 6,200 active. shares compounds with SENP7 block
SENP7 confirm – SENP7 protease inhibitors, retest, confirmation, biochemical, luminescence, single concentration; shares compounds with SENP7 block; recombinant SENP7, Z-RLRGG-aminoluciferin luminescence, 40 min; inhibition, % at 12.5 µM; 69% of 6,200 active; AID 488917, 2010
Casp3 select – caspase-3 protease inhibitors, confirmation, selectivity assay for SENP inhibitor project, biochemical, single concentration | shares compounds with SENP7 block | purified caspase-3, Z-DEVD-aminoluciferin luminescence, 60 min | inhibition, % at 12.5 µM | 60% of 6,200 active;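 active = mean inhibition above about 50%, limit read from the data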
Target sequence (P42574 28-227 limits assumed): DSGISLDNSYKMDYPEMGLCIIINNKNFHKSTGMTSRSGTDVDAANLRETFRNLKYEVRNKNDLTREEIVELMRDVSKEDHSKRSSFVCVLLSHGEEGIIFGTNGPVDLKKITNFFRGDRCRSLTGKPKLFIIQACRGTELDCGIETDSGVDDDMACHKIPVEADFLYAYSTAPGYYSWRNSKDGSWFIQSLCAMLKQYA
Luc interf – luminescence interference (SENP counter-screen); shares compounds with SENP7 block; Pre-incubated SENP8/Z-RLRGG-aminoluciferin, luciferase luminescence interference; inhibition, % at 12.5 µM; 39% of 6,200 active; AID 488919;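 active = mean inhibition above about 50% when retested at one dose, limit read from the data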
Apaf-1 inh conf2 – Apaf-1 inhibitors, single-dose retest, confirmation, biochemical, fluorescence, DEVD-Rh110, 20 µM. shares compounds with Apaf1 inhib. reconstituted apoptosome, caspase-3 DEVD-Rh110 fluorescence. inhibition, % at 20 µM. 25% of 1,800 active;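 active = mean inhibition of at least 40% at 20 µM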
Rh110 interf inh – Rh110 fluorescence interference by putative Apaf-1 inhibitors, confirmation, artefact control for Apaf-1 inhibitor project, biochemical, 20 µM | activation (fluorescence interference), % at 20 µM | quenched caspase reaction | shares compounds with Apaf1 inhib | 1,800 tested, under 10 active;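 active = signal rise of 40% or more at 20 µM, treated as a fluorescence artifact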
Apaf1 inh interf – fluorescence interference of Apaf-1 inhibitor hits, dose response, artefact control for Apaf-1 inhibitor project; shares compounds with Apaf1 inhib; fluorescence interference counterscreen, Apaf-1 assay format; IC50, µM; AID 588538, 2011; 460 tested, under 10 active; call rule not given here
Numbers stand for hits; 0 = inactive; - = not tested or not shown.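 Rule for the calls, unless noted: active = mean inhibition above about 50% in the one-dose retest (limit read from the data); inactive = the rest.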

SMILES	SENP8 block-1	Apaf1 inhib	SENP6 inh	SENP7 block	UBC13 polyUb	SENP8 block-2	SENP8 confirm	SENP6 conf	SENP7 confirm	Casp3 select	Luc interf	Apaf-1 inh conf2	Rh110 interf inh	others
CCCNCc1nnc(-c2ccccc2Cl)o1	0	0	0	0	0	0	-	-	-	-	-	-	-
O=C(c1cc2sccc2n1Cc1ccc(F)cc1)N1CCN(c2nc3ccccc3s2)CC1	0	0	0	0	0	0	-	-	-	-	-	-	-
COC(=O)[C@H](C)NC(=O)N1CCC(Cc2ccccc2)CC1	0	0	0	0	0	0	-	-	-	-	-	-	-
COC(=O)c1nn(-c2ccc(OC)cc2)c(=O)cc1Sc1ccc(C)cc1	0	0	0	0	0	0	-	-	-	-	-	-	-
Nc1c(C(=O)NCc2ccco2)c2nc3ccccc3nc2n1CCc1ccccc1F	0	61.4	51.1	0	0	0	0	0	0	0	0	0	0
COc1ccc(CC(N)c2csc(NC(=O)Nc3ccccc3-c3ccccc3)n2)cc1 (stereo not drawn)	-	-	-	-	-	0	-	-	-	-	-	-	-
C=C(C)Cn1c2ccc(NC(=O)NCc3ccc(F)cc3)cc2c(=O)n1C	-	-	-	-	-	0	-	-	-	-	-	-	-
Nc1ccc2nn(-c3ccccc3)nc2c1	65.7	93.2	74.5	0	0	0	0	65.0	81.7	62.2	0	0	0
COc1ccc(-n2nc3cc(N)c(Br)cc3n2)cc1	74.3	69.1	84.5	67.4	0	0	0	67.4	88.9	0	0	0	0
O=C1c2ccccc2-c2nnc(-c3ccc(O)cc3)cc21	96.0	90.7	98.9	100.5	0	0	95.1	94.2	101.4	96.2	0	0	0
CC1(OC(=O)CCc2ccccc2)C(=O)C=C2C=C(c3ccc(C#N)cc3)N(C3CCCC3)C=C2C1=O (stereo not drawn)	0	0	0	0	0	0	-	-	-	-	-	-	-
CN(C)c1cc(N/N=C/c2ccccc2C(F)(F)F)nc(N(C)C)n1	0	56.2	55.2	0	0	0	0	0	0	0	0	50.8	0	Apaf1 inh interf=0
Oc1cccc2c(NC(=S)Nc3ccc(OC(F)F)cc3)cccc12	80	65	94	0	0	0	0	0	0	0	0	0	0
